{
  "source": "paper PMC6381215",
  "about": "(Pharmacology Research & Perspectives, 2019)",
  "key": {"[1]": {"test_system": "Na+ channel (site 2)", "experiment": "radioligand competition", "conditions": "read-out: IC50 (M) ^a", "method_in_brief": "(§1)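 Outsourced radioligand competition binding panel of receptors, transporters and ion channels. Primary screen used a single 10 μmol L−1 concentration of test compound to give % inhibition of control specific binding. […] IC50 and Hill coefficient were obtained by non-linear regression.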"}, "[2]": {"test_system": "Ca2+ channel (L, verapamil site)", "experiment": "radioligand competition", "conditions": "read-out: IC50 (M) ^a", "method_in_brief": "as §1"}, "[3]": {"test_system": "Sigma (1 and 2)", "experiment": "radioligand competition", "conditions": "read-out: IC50 (M) ^a; non-selective sigma 1 and 2", "method_in_brief": "as §1"}, "[4]": {"biological_target": "NMDA receptor (ion-channel / PCP site), rat forebrain membranes", "experiment": "enhancement of [3H]MK-[…]) binding", "conditions": "5 mM Tris-HCl pH 7.4, 25 °C, 20 h"}},
  "data": [
    {"molecule": "COc1cccc(N(C)C(=N)Nc2cc(SC)ccc2Cl)c1", "note": "[GMOM, N‐(2‐chloro‐5‐thiomethylphenyl)‐N′‐(3‐methoxyphenyl)‐N′‐methylguanidine]", "values": [
      {"measurement": "IC50", "setting": "[1]", "value": "3.9e-06", "unit": "M"},
      {"measurement": "IC50", "setting": "[2]", "value": "2.2e-06", "unit": "M"},
      {"measurement": "IC50", "setting": "[3]", "value": "2.2e-06", "unit": "M"}
    ]},
    {"molecule": "N[C@@H](CCC(=O)O)C(=O)O", "note": "[L-glutamate]", "values": [
      {"measurement": "EC50", "setting": "[4]; agonist (glutamate) site, no added glycine", "value": "0.2 ± 0.01", "unit": "µM"}
    ]},
    {"molecule": "NCC(=O)O", "note": "[glycine]", "values": [
      {"measurement": "EC50", "setting": "[4]; co-agonist (glycine) site, no added glutamate", "value": "1.05 ± 0.5", "unit": "µM"}
    ]}
  ]
}
